NR2E3 ag-1 – human photoreceptor-specific nuclear receptor agonism. CHO-S Gal4-NCOR/VP16-NR2E3 two-hybrid, luciferase. inhibition of corepressor binding, % at 3.98 µM. actives 0.35% (n = 360,000). AID 602229;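 active = inhibition above the mean of all tested compounds plus 3 SD, cut at about 70% in these data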;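 also: 0% = DMSO with NR2E3 transfected cells and 100% = cells lacking NR2E3 construct; higher means lower luciferase signal from less NR2E3 corepressor binding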
Target sequence (Q9Y5X4 whole entry, looked up, the tested form may be a part): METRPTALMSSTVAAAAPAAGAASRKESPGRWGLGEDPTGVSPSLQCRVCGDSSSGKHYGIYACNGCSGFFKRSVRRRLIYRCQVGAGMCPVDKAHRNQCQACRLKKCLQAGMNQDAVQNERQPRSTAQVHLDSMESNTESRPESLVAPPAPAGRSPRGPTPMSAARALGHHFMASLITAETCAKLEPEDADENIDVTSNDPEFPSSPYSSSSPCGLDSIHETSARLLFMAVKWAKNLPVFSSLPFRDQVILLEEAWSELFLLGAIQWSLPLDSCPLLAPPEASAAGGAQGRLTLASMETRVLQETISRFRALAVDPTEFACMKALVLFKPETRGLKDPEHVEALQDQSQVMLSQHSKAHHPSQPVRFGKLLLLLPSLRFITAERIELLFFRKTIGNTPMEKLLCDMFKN
Rev-erbA mod – modulators of human Rev-erb alpha DNA binding; actives 0.79% (n = 370,000); P20393; AID 1259318; Rev-erbα–FITC-DNA binding, fluorescence polarization, 90 min; activity, % at 10 µM;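 active = activity above about 14%, limit read from the data; passing the limit was not always enough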;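 also: 0% = DMSO wells with 35 nM protein and 100% = DMSO wells with 750 nM protein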
NR2E3 ag-2 – activates human photoreceptor nuclear receptor NR2E3 | Q9Y5X4 | actives 0.12% (n = 320,000) | GST-NR2E3/biotin-RetCOR TR-FRET, 1536-well | inhibition of corepressor binding, % at 4.78 µM;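 active = percent inhibition above the cutoff of mean plus 3 SD of all tested compounds, set per screening campaign, cut at about 20% in these data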;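 also: 0% = DMSO wells and 100% = biotin wells as full block of FRET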
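Material: NR2E3–RetCOR corepressor complex / Amount: 1.35 nM GST-NR2E3 / Medium: Tris pH 7.5 / Compound: single nominal compound dose of 4.8 µM / Incubation: 5 h at 4 °C / Technique: TR-FRET, Eu(K)-anti-GST donor, streptavidin-D2 acceptor, ex 340, em 617/671 nm / Read-out basis: percent loss of FRET ratio relative to control wells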
PG9 Ab binder – PG9 antibody binding by small molecule; TR-FRET gp120-PG9 antibody binding; inhibition, % at 6.7 µM; actives 0.43% (n = 360,000); AID 624416; in the data active = inhibition above about 8.5%
NR2E3 ag confirm – confirmation of human NR2E3 agonists | actives 51% (n = 2,300) | inhibition, % at 3.98 µM | CHO-S mammalian two-hybrid NR2E3-NCOR, luciferase luminescence | shares compounds with NR2E3 ag-1 | AID 624378;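 active = average inhibition above a cutoff equal to the mean inhibition of all tested compounds plus one SD, cut at about 70% in these data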;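 also: 0% = DMSO in NR2E3 cells and 100% = DMSO in cells lacking NR2E3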
VP16 counter – GAL4-VP16 reporter inhibition in NR2E3 agonist counterscreen. actives 29% (n = 2,300). inhibition, % at 3.98 µM. shares compounds with NR2E3 ag-1. CHO-S GAL4-VP16 luciferase reporter, luminescence. AID 624379;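 active = mean inhibition above a cutoff equal to the average over all tested compounds plus one standard deviation, cut at about 70% in these data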;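 also: luciferase from a UAS reporter driven by GAL4-VP16 transactivation; 0% = DMSO with VP16-transfected cells and 100% = DMSO with cells lacking VP16; higher means less reporter light so more repression of VP16 activity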
An asterisk follows results filed as active; · = no result shown. Rows were chosen to be rich in hits. Some 1.4% of all compounds tested hit in one or more screens of this group.

SMILES	NR2E3 ag-1	Rev-erbA mod	NR2E3 ag-2	PG9 Ab binder	NR2E3 ag confirm	VP16 counter
COc1ccccc1C(=O)Nc1nc2ccccc2[nH]1	82*	-3	0	0	77*	42
O=C(CCc1c[nH]c2ccccc12)N=Nc1c(O)[nH]c2ccccc12	13	2	3	-5	·	·
CC(C)(C)OC(=O)NCCCC1=CC2=CC(=O)C(C)(OC(=O)c3ccc(Cl)nc3)C(=O)C2=CO1 (centres undefined)	·	·	1	·	·	·
Cc1cccc(C)c1N1CCN(c2n[nH]c(N)n2)CC1	-15	-2	-4	0	·	·
COc1ccc(/C=C(\C#N)c2nc3ccccc3[nH]2)cc1O	-79	-1	·	-6	·	·
Cc1ccc(-n2nc3c(=O)n(CC(=O)NC(C)CCc4ccccc4)nc(C)c3c2C)cc1 (centres undefined)	55	·	1	·	52	65
COc1ccc(OC)c(N=Cc2c(O)c3ccccc3oc2=O)c1	-33	-3	5	-3	·	·
CN(C)c1ncnc2c1nnn2C1OC(CO)C(O)C1O (centres undefined)	89*	-3	·	-1	-9	61
CC1CCCN(C(=O)CSc2nnc(-c3c[nH]c4ccccc34)o2)C1 (centres undefined)	-36	4	1	0	·	·
Cc1cccc(NC(=O)C2CCN(S(=O)(=O)c3ccc4c(c3)OCCCO4)CC2)n1	-10	1	3	1	·	·
Nc1nc(=S)c2ncn(C3OC(CO)C(O)C3O)c2[nH]1 (centres undefined)	57	-22	4	0	37	5
COc1ccc(NC(=O)C2(C)CCN2C(=O)Cc2ccccc2)cc1OC (centres undefined)	-36	-8	·	-1	·	·
Nc1nc(Cl)cc(N2CCC(c3cc(-c4ccc(Cl)cc4)n[nH]3)CC2)n1	91*	4	4	-1	98*	73*
CC(=O)c1c(C)[nH]c(C(=O)COc2cc(C)ccc2C(C)C)c1C	85*	-3	-1	0	91*	79*
O=c1c2ccccc2c(-c2ccccc2)nn1Cc1c(Cl)cccc1Cl	-5	6	1	1	·	·
Cc1cc(-c2ccc(C)c(S(=O)(=O)NCCCN3CCN(c4ccccc4F)CC3)c2)on1	62	-3	4	-1	76*	68
Cc1cccc(N2CC(C(=O)Nc3nnc(SCC(=O)N4CCOCC4)s3)CC2=O)c1 (centres undefined)	-10	6	-1	0	·	·
COc1cccc(-c2nc(CS(=O)(=O)CC(=O)Nc3ccccc3C)c(C)o2)c1	-5	1	1	3	·	·
Cc1ccc(C2C(/C=C3/SC(=S)NC3=O)=C(c3cccs3)Oc3ccccc32)cc1 (centres undefined)	74*	4	0	0	87*	61
Cc1ccc[n+](C2C(c3ccc([N+](=O)[O-])cc3)C(C#N)=C([S-])NC2(O)C2CC2)c1 (centres undefined)	15	6	3	1	·	·
Cc1ccc(NC(=O)NC2CC(=O)N(c3ccc4c(c3)OCCO4)C2)cc1C (centres undefined)	54	2	-3	1	32	6
Oc1c(I)cc(Cl)c2cccnc12	4	-6	-3	-3	·	·
COc1cnc(-c2ccccn2)nc1Oc1ccccc1	59	1	2	0	22	-20
O=C(N/N=C\c1c(O)ccc2ccccc12)c1ccc(O)cc1	-25	-3	2	0	·	·
Cc1cc(C)cc(OCC(=O)OC/C(O)=C(\C#N)c2nc3ccccc3[nH]2)c1	-16	0	3	8	·	·
SMILES	NR2E3 ag-1	Rev-erbA mod	NR2E3 ag-2	PG9 Ab binder	NR2E3 ag confirm	VP16 counter
COc1ccc(CCNc2ncnc3sc(C)cc23)cc1OC	88*	5	·	0	99*	92*
O=Nc1ccc(O)c2ncccc12	55	-3	-5	-4	58	21
CC(Oc1nc2c(c(=O)n(C)c(=O)n2C)n1C)C1CCCCC1 (centres undefined)	-20	-2	·	0	·	·
CC(C)NC(=O)c1onc(CSc2ccncc2)c1C(=O)NC(C)C	-35	2	7	1	·	·
O=c1c2c(-c3ccc([N+](=O)[O-])cc3)csc2nc2n1CCCCC2	-21	-7	4	1	·	·
CCn1c(SCC(=O)Nc2ccc(Cl)cc2)nc2nc3c(cc2c1=O)CCCC3	-43	0	-1	5	·	·
O=C(O)c1cccc(N2C(=O)c3cccc4c(Cl)ccc(c34)C2=O)c1	1	0	6	0	·	·
CC(=O)Nc1ccc(C(=O)N2c3ccccc3N=C(c3ccc4c(c3)OCO4)C2C(=O)NCc2ccccc2)cc1 (centres undefined)	·	-1	·	-3	·	·
CC(=O)c1ccc(N(C(=O)Cn2nnc3ccccc32)C(C(=O)NCc2ccccc2)c2ccccn2)cc1 (centres undefined)	-84	6	-4	0	·	·
COCCn1c(C)cc(C(=O)COC(=O)c2cccc(O)c2)c1C	59	-4	0	-2	42	-7
CC(=O)N1CCN(c2ccc(Oc3ccc([N+](=O)[O-])c(C(F)(F)F)c3)cc2)CC1	100*	·	2	·	96*	81*
CCC(Sc1nc(C)cc(=O)[nH]1)C(=O)Nc1sc2c(c1C#N)CCCC2 (centres undefined)	88*	4	1	0	76*	53
Cc1cc2nc3c(nc2cc1C)C(O)=C3O	3	2	-5	-22	·	·
Cc1nc(-c2ccc(S(=O)(=O)Nc3cccc(Cl)c3)cc2)co1	35	3	0	3	·	·
Cc1c(C(=O)Nc2ccccc2F)sc2nc3n(c(=O)c12)CCC3	-84	-2	4	-2	·	·
COc1ccc(NS(=O)(=O)c2ccc(-c3coc(C)n3)cc2)cc1OC	108*	-4	2	-3	99*	87*
Clc1ccc(-n2ncc3c(N4CCCCCC4)ncnc32)cc1	86*	-5	10	1	83*	48
Cc1cc(C(=O)NC2CCCc3c2cnn3-c2cccc(C)c2C)n(C)n1 (centres undefined)	110*	0	-2	-2	98*	91*
COC(=O)C1CCCCN1C(=O)c1cc(COc2cccc3cccnc23)on1 (centres undefined)	-11	-1	0	-2	·	·
OC1(c2cccc(C(F)(F)F)c2)CCN(c2ncnc3c2[nH]c2ccc(F)cc23)CC1	71*	1	·	0	91*	71
CC(Oc1ccc(Br)cc1)C(=O)Nc1nc(-c2ccccn2)cs1 (centres undefined)	76*	-3	-3	-1	19	13
COc1ccccc1C(=O)NCCC(=O)Nc1nc2ccccc2[nH]1	31	3	-1	-1	·	·
Cc1ccc(CNC(=O)CCn2c(=O)oc3ccccc32)cc1	3	6	1	-1	·	·
O=c1cc(C(F)(F)F)nc(SCc2cccc3ccccc23)[nH]1	100*	-1	-1	-2	98*	84*
CCOc1ccc(S(=O)(=O)Nc2ccc3c(c2)n(C)c(=O)n3C)cc1	74*	2	3	0	62	59
CC(C)Cn1c(SC(C)C(=O)Nc2ccc3c(c2)OCCO3)nc2ccccc2c1=O (centres undefined)	-31	-3	·	0	·	·
CC(C)N(C(=O)[C@H]1C[C@H](CC(=O)NCCCn2ccnc2)C(=O)N2CCc3c([nH]c4ccc(Cl)cc34)[C@]12C)C(C)C	-6	2	·	1	·	·
Cc1ccc(NS(=O)(=O)c2ccc(C3CCCCC3)cc2)cc1	77*	-2	0	0	94*	70
O=C1N/C(=C\c2ccc(O)cc2)C(O)=C1C=NCc1ccccc1	63	-3	-5	-5	73*	37
O=C(CSc1ncnc2sccc12)Nc1ccc(S(=O)(=O)N2CCOCC2)cc1	-22	3	·	-2	·	·

Assay outcomes from PubChem BioAssay.
